Measured values: ChEMBL document CHEMBL3243989, “Antibacterial N-[omega, omega'-bis(alicyclic and aryl)-sec-alkyl]poly(methylene)triamine and -tetramine hydrochloride salts” (J Med Chem, 1979)
Converted amounts (≈) assume the structure as drawn. The source made the active and inactive calls. No cut-off for these calls is given here.

How the values were obtained:
Bacillus subtilis = assay: Antibacterial activity against Bacillus subtilis MB964 assessed as growth inhibition; assay type: functional
How it was run: (§1)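 MIC (µg/mL) by in vitro growth inhibition in an assay system at pH 7.4. Tetracycline was run routinely to check medium, incubation conditions and inoculum virility.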

Escherichia coli = assay: Antibacterial activity against Escherichia coli MB2884 assessed as growth inhibition; assay type: functional; how it was run: as §1
Pseudomonas aeruginosa [1] = assay: Antibacterial activity against Pseudomonas aeruginosa MB418 assessed as growth inhibition; assay type: functional; how it was run: as §1
Staphylococcus aureus [2] = assay: Antibacterial activity against Staphylococcus aureus MB108 assessed as growth inhibition; assay type: functional; how it was run: as §1
[3] = system: Corynebacterium pseudodiphtheriticum; assay: Antibacterial activity against Corynebacterium pseudodiphtheriticum assessed as growth inhibition at 2 to 8 ug/mL; assay type: functional, organism-based
Staphylococcus aureus [4] = assay: Antibacterial activity against Staphylococcus aureus MB2865 assessed as growth inhibition; assay type: functional; how it was run: as §1
[5] = system: Bordetella bronchiseptica; assay: Antibacterial activity against Bordetella bronchiseptica MB905 assessed as growth inhibition; assay type: functional; how it was run: as §1
Salmonella = assay: Antibacterial activity against Salmonella schottmuelleri MB2837 assessed as growth inhibition; assay type: functional; how it was run: as §1
Pasteurella multocida = assay: Antibacterial activity against Pasteurella multocida MB7 assessed as growth inhibition at 2 to 8 ug/mL; assay type: functional, organism-based
[6] = system: Bordetella bronchiseptica; assay: Antibacterial activity against Bordetella bronchiseptica MB3551 assessed as growth inhibition; assay type: functional; how it was run: as §1
Streptococcus pyogenes = assay: Antibacterial activity against Streptococcus pyogenes assessed as growth inhibition at 2 to 8 ug/mL; assay type: functional, organism-based
Klebsiella aerogenes = assay: Antibacterial activity against Klebsiella aerogenes MB1503 assessed as growth inhibition; assay type: functional; how it was run: as §1
Proteus vulgaris = assay: Antibacterial activity against Proteus vulgaris MB838 assessed as growth inhibition at 200 ug/mL; assay type: functional, organism-based
Pseudomonas aeruginosa [7] = assay: Antibacterial activity against Pseudomonas aeruginosa MB2245 assessed as growth inhibition; assay type: functional; how it was run: as §1

Compound | MIC (Bacillus subtilis) [µg/mL] | MIC (Escherichia coli) [µg/mL] | MIC (Pseudomonas aeruginosa [1]) [µg/mL] | MIC (Staphylococcus aureus [2]) [µg/mL] | growth inhibition (GI) [3] | MIC (Staphylococcus aureus [4]) [µg/mL] | MIC [5] [µg/mL] | MIC (Salmonella) [µg/mL] | growth inhibition (GI) (Pasteurella multocida) | MIC [6] [µg/mL] | growth inhibition (GI) (Streptococcus pyogenes) | MIC (Klebsiella aerogenes) [µg/mL] | growth inhibition (GI) (Proteus vulgaris) | MIC (Pseudomonas aeruginosa [7]) [µg/mL]
CC(C)(C)c1ccc(CCCC(CCCc2ccc(C(C)(C)C)cc2)NCCCNCCCN)cc1.Cl | 8 | 40 | 80 | 20 | inactive | 10 | 8 | 8 | Active | 8 | Active | 40 | inactive | 40
CC(C)C1CCC(CCC(CCC2CCC(C(C)C)CC2)NCCCNCCCN)CC1.Cl (stereo unspecified) | 6 | 50 | 60 | 20 | inactive | 40 | 10 | 20 | Active | 10 | Active | 50 | inactive | 60
Cc1ccc(CCC(CCc2ccc(C)cc2)NCCCNCCCN)cc1.Cl | 4 | 50 | 60 | 30 | inactive | 50 | 4 | 10 | Active | 6 | Active | 15 | inactive | 40
CC1(C)C2CCC(C2)C1CCC(CCC1C2CCC(C2)C1(C)C)NCCCNCCCNCCCN.Cl (stereo unspecified) | 2 | 10 | 8 | 15 | inactive | 8 | 2 | 6 | Active | 2 | Active | 30 | inactive | 8
CC1(C)C2CCC(C2)C1CCC(CCC1C2CCC(C2)C1(C)C)NCCCN(CCCN)CCCN.Cl (stereo unspecified) | 4 | 50 | 50 | 6 | inactive | 4 | 4 | 4 | Active | 2 | Active | 30 | inactive | 30
CC1(C)C2CCC(C2)C1CCC(CCC1C2CCC(C2)C1(C)C)NCCNCCN.Cl (stereo unspecified) | 6 | 4 | 200 | 6 | inactive | 6 | 4 | 50 | Active | 4 | Active | 10 | inactive | > 200
CC(C)(C)c1ccc(CCC(CCc2ccc(C(C)(C)C)cc2)NCCCNCCCN)cc1.Cl | 2 | 6 | 8 | 6 | inactive | 15 | 4 | 4 | Active | 4 | Active | 15 | inactive | 15
Cl.NCCCNCCCNC(CCCCC1CCCCC1)CCCCC1CCCCC1 | 8 | 20 | 10 | 10 | inactive | 20 | 4 | 6 | Active | 4 | Active | 20 | inactive | 15
CC(C)(C)c1ccc(CCCC(CCCc2ccc(C(C)(C)C)cc2)NCCNCCNCCN)cc1.Cl | 15 | 60 | 100 | 20 | inactive | 30 | 8 | 8 | Active | 60 | Active | 50 | inactive | 100
Cl.NCCCNCCCNC(CC1CCCCC1)CC1CCCCC1 | 10 | 40 | 60 | 30 | inactive | 40 | 4 | 4 | Active | 6 | Active | 8 | inactive | 40
Cl.NCCNCCNC(CCC1CCCCC1)CCC1CCCCC1 | 4 | 10 | 100 | 4 | inactive | 15 | 4 | 2 | Active | 4 | Active | 8 | inactive | 100
Cl.NCCCNCC(O)CNC(CCC1CCCCC1)CCC1CCCCC1 (stereo unspecified) | 4 | 8 | 20 | 8 |  | 15 | 4 | 4 |  | 4 |  | 6 |  | 8
CN(C)[C@@H]1C(O)=C(C(N)=O)C(=O)[C@@]2(O)C(O)=C3C(=O)c4c(O)cccc4[C@@](C)(O)[C@H]3C[C@@H]12 [TETRACYCLINE] | 2 (≈ 4.5 µM) | 30 (≈ 67.5 µM) | 20 (≈ 45 µM) | 2 (≈ 4.5 µM) | inactive | 2 (≈ 4.5 µM) | 2 (≈ 4.5 µM) | 2 (≈ 4.5 µM) | Active | 2 (≈ 4.5 µM) | Active | 2 (≈ 4.5 µM) | inactive | 30 (≈ 67.5 µM)
CC(C)c1ccc(CCC(CCc2ccc(C(C)C)cc2)NCCCNCCCN)cc1.Cl | 4 | 8 | 10 | 8 | inactive | 8 | 4 | 4 | Active | 4 | Active |  | inactive | 10
